Screening data (PubChem BioAssay)
Sampled rows, rich in hits. Any-hit rate of the full collection: about 4%.
TAAR1 ag: human TAAR1 agonism; activation, % at 3 µM; Q96RJ0; hit rate 0.99% among 360,000; CHO RD-HGA16 TAAR1, Fluo-8 calcium fluorescence; vehicle wells 0%, saturating PEA agonist 100%;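 active = activation above the mean activation of all test compounds in the run plus 3 SD, cut at about 38% in these data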
Target sequence (Q96RJ0 whole entry, looked up): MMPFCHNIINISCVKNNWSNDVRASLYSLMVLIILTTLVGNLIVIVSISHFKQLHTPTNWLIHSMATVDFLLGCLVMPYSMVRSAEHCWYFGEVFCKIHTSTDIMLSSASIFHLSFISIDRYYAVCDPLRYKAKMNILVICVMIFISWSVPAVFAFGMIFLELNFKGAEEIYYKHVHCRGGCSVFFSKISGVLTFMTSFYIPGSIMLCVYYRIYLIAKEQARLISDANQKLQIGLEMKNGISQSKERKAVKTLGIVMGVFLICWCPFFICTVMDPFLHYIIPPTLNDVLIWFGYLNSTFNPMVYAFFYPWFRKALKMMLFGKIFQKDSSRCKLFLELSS
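Test system: RD-HGA16 (CHO) cells co-expressing Gα16 and hTAAR1 | Doses: Single dose, 3 µM | Schedule: 17-24 h seeding, 75 min 37 °C dye, 30 min RT | Evaluation: % activation from peak over basal fluorescence ratio, DMSO-to-PEA scaled | Technique: Kinetic Fluo-8 calcium fluorescence | Benchmarks: Low control DMSO, high control PEA (EC100)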
CHO parental Ca: signal in parental CHO cells, OX1R antagonist counter-screen; parental CHO-K1, ATP-induced calcium, Fluo-8 fluorescence; hit rate 0.63% among 330,000; inhibition, % at 5.6 µM; AID 463079;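 active = inhibition above that plate's mean sample inhibition plus 3 SD, cut at about 26% in these data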;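 note: 0% = ATP-challenged DMSO wells and 100% = DMSO wells without ATP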
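test system = CHO parental line | reagent = ATP stimulus | measured by = intracellular calcium via Fluo-8 no-wash fluorescent dye | control set = ATP and no-ATP DMSO wells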
OX1R antag-1: antagonists of human orexin 1 receptor; O43613; CHO/OX1R cells, Fluo-8 calcium fluorescence, orexin A; inhibition, % at 5 µM; hit rate 0.43% among 330,000;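 active = inhibition above its plate's threshold, mean inhibition of all tested compounds on the plate plus 3 SD, cut at about 37% in these data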;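 note: 0% = orexin A challenge wells and 100% = SB-334867-A antagonist wells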
Target sequence (O43613 whole entry, looked up): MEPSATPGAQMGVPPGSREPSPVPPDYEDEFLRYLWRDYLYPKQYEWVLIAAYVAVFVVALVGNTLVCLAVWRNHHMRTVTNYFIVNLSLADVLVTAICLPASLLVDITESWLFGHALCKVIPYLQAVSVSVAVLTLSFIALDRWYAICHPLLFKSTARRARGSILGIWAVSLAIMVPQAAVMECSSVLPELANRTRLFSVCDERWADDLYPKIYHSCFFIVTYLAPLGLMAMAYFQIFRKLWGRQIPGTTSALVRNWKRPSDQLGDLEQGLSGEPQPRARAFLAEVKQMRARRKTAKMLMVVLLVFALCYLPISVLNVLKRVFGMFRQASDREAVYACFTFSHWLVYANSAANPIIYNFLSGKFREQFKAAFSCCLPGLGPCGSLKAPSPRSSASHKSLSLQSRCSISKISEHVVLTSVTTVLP
OX1R antag-2: antagonists of human orexin 1 receptor (OX1R) | O43613 | OX1R-expressing cells, FRET antagonist read-out | inhibition, % at 6.6 µM | hit rate 1.8% among 330,000 | AID 485270; in the data active = inhibition mostly above about 38%, no sharp cut-off; inactive = mostly below about 40%;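 note: 0% = agonist challenge alone and 100% = reference antagonist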
TAAR1 antag: antagonists of human TAAR1. Q96RJ0. CHO RD-HGA16 TAAR1, Fluo-8 calcium fluorescence, antagonist. inhibition, % at 3 µM. hit rate 1.5% among 360,000. AID 624466;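 active = inhibition above a per-plate cutoff, the mean inhibition of test compounds on that plate plus 3 SD, cut at about 49% in these data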;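 note: 0% = DMSO plus EC80 beta-PEA response and 100% = DMSO alone without agonist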
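System: CHO RD-HGA16 cells bearing hTAAR1. Reagent: EC80 β-phenethylamine stimulus. Schedule: seeding 17-24 h prior, 75-min 37 °C, 30-min RT dye loading. Signal: Fluo-8 intracellular calcium dye fluorescence, real-time kinetic reads. Read-out: % inhibition from peak post-agonist over basal fluorescence ratio. Benchmarks: vehicle wells and EC80 agonist wells. Replicates: n of 1.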
TAAR1 nonsel count: nonselective antagonism, TAAR1 counter-screen | shares compounds with TAAR1 antag | inhibition, % at 3 µM | counterscreen cell line, calcium fluorescence, antagonist mode | hit rate 77% among 2,400; in the data active = inhibition above about 22%;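 note: CHO-Ga16 host cells stimulated with ATP at an EC80 level; 0% = agonist EC80 plus vehicle and 100% = vehicle without agonist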
TAAR1 ant conf: confirmation of human TAAR1 antagonists | hit rate 40% among 2,400 | inhibition, % at 3 µM | TAAR1-expressing cells, fluorescence antagonist read-out | shares compounds with TAAR1 antag; in the data active = inhibition above about 49%;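 note: CHO-Ga16 host cells challenged with agonist PEA near its EC80; 0% = agonist at EC80 plus vehicle and 100% = vehicle with no agonist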
Ga16 ag counter: nonselective Ga16 agonist in TAAR1 antagonist counter-screen. shares compounds with TAAR1 antag. Ga16-expressing cells, calcium fluorescence, agonist counterscreen. activation, % at 3 µM. hit rate 18% among 2,400. AID 651953; in the data active = activation above about 12%;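 note: 0% = vehicle wells and 100% = saturating stimulus response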
TAAR1 ag count: TAAR1 agonism, antagonist counter-screen; AID 651955; activation, % at 3 µM; hit rate 2% among 2,400; shares compounds with TAAR1 antag; hTAAR1 cell line, fluorescence activation, agonist mode; in the data active = activation above about 37%;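 note: CHO cells stably expressing TAAR1 with calcium dye readout; 0% = DMSO vehicle and 100% = full agonist response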
* = called active by the depositor; · = no result given.

SMILES	TAAR1 ag	CHO parental Ca	OX1R antag-1	OX1R antag-2	TAAR1 antag	TAAR1 nonsel count	TAAR1 ant conf	Ga16 ag counter	TAAR1 ag count
COc1ccc(CN(C)C(=O)C(Cc2ccccc2)NC(=O)c2ccccc2)c(OC)c1 (stereo not given)	6.4	-28.4	-26.8	22.7	67.2*	29.8*	49.6*	5.4	4.1
Clc1ccccc1OCc1nnc(-c2ccccc2Br)o1	6.2	-24.2	-23.0	11.5	15.2	·	·	·	·
COc1ccc(C2CC(=O)C(c3ccccc3)=CN2Cc2ccccc2)cc1 (stereo not given)	1.7	·	·	·	58.0*	28.2*	48.5	3.1	9.0
CCN(CC)c1ccc(NC(=S)Nc2ccc(F)cc2)cc1	4.9	·	·	·	16.5	·	·	·	·
O=[N+]([O-])c1cccc(I)c1	0.0	·	·	·	16.4	·	·	·	·
O=C(CSc1nnc(-c2ccc(Cl)cc2)n1-c1ccc(Cl)cc1)N/N=C/c1ccco1	13.4	-31.9	-23.9	12.6	78.0*	27.4*	54.4*	8.4	5.8
c1ccc(Nc2ccc3c4c(cccc24)CC3)cc1	23.3	6.4	0.8	11.3	38.3	·	·	·	·
Fc1ccc2nc(-c3ccc(CN4CCC5(CC4)CNc4ccccc45)cc3)c(-c3ccccc3)nc2c1	-3.0	·	·	·	-20.6	·	·	·	·
COc1cccc(NS(=O)(=O)c2ccc3c(c2)NC(=O)C(C)S3)c1 (stereo not given)	5.0	-2.0	-19.0	22.9	14.8	·	·	·	·
O=C(Nc1ccccc1N1CCOCC1)c1cc(-c2ccncc2)nc2ccccc12	16.2	-19.4	-23.1	14.1	63.4*	27.1*	43.6	7.9	8.5
Cc1nn(C(C)C(=O)NCCCN2CCCCCC2)c(=O)c2cc3sccc3n12 (stereo not given)	-0.3	-12.1	-28.1	3.9	-29.9	·	·	·	·
COc1ccc(N(C(=O)c2snc(C(N)=O)c2N)C(C(=O)NCc2ccccc2)c2ccc(O)cc2)cc1 (stereo not given)	6.2	·	·	·	15.1	·	·	·	·
O=c1oc(-c2ccc(Br)o2)nc2ccccc12	2.6	-5.6	-5.3	19.1	-10.5	·	·	·	·
Fc1cccc(NC(=S)NNc2c3ccccc3nc3ccccc23)c1	-0.3	·	·	·	52.7*	40.1*	47.6	3.2	0.5
COc1ccc(NC(=O)N(Cc2cc3cc(OC)ccc3[nH]c2=O)CC2CCCO2)cc1 (stereo not given)	13.4	-16.6	-25.8	24.2	55.9*	26.7*	41.0	6.9	4.9
COc1cc(/C=C(/C#N)C(=O)c2c(C)[nH]c3ccccc23)ccc1OCC#N	8.5	1.2	-11.9	5.6	55.3*	23.8*	50.1*	19.2*	39.7*
COC(=O)c1cc2c(c3c4cc(F)ccc4n(S(=O)(=O)c4ccc(C)cc4)c13)C(=O)N(c1ccc(OC)cc1)C2	-1.5	·	·	·	-22.4	·	·	·	·
Cc1ccc(C)c(N2CCN(C(=O)CCc3nc(-c4ccccc4Br)no3)CC2)c1	3.6	0.2	-4.6	14.9	67.2*	32.0*	46.2	6.1	4.1
Nc1nc2cc3c(cc2cc1C(=O)NCCc1c[nH]c2ccccc12)OCO3	9.4	·	·	·	52.2*	44.8*	45.7	12.8*	7.9
CCN(CC)S(=O)(=O)c1ccc(N2CCOCC2)c(NC(=O)c2cccc(C#N)c2)c1	-2.7	-26.2	-12.9	14.2	104.3*	7.8	2.1	0.1	4.8
Cc1ccc(OCC(=O)Nc2nc(C)c(Cl)cc2Cl)c([N+](=O)[O-])n1	9.3	-7.6	-9.6	0.2	-4.8	·	·	·	·
Cc1cc(C(=O)N/N=C\c2cc(C(C)(C)C)c(O)c(C(C)(C)C)c2)n[nH]1	5.0	-7.8	-18.7	11.3	-1.2	·	·	·	·
COc1cc(/C=N/NC(=O)c2cc(-c3ccccc3OC(C)C)nc3ccccc23)ccc1O	7.7	-20.1	-19.2	14.7	57.3*	13.4	42.2	9.4	12.8
CCCc1cc(C(=O)Nc2ccc(C(=O)c3ccc(C)cc3)cc2)n(C)n1	-0.9	-1.9	1.3	5.9	64.2*	29.4*	49.4*	3.3	-1.8
C(=C\c1ccccc1)/C=N/n1cnnc1	23.5	5.1	-2.2	24.6	-9.5	·	·	·	·
SMILES	TAAR1 ag	CHO parental Ca	OX1R antag-1	OX1R antag-2	TAAR1 antag	TAAR1 nonsel count	TAAR1 ant conf	Ga16 ag counter	TAAR1 ag count
Cc1cccc(-n2cc(-c3ccccc3)c3c(N4CCOCC4)ncnc32)c1	4.2	-20.4	-61.2	25.7	59.6*	26.6*	45.2	4.8	5.6
COc1cccc(CNC(=O)[C@H]2CCCN2C(=O)[C@H]2CCCN2C(=O)c2ccc(Cl)cc2)c1	0.7	·	·	·	-7.4	·	·	·	·
C[C@H](CO)N1C[C@H](C)[C@@H](CN(C)C(=O)C2CC2)OCc2cn(nn2)CCCC1=O	-0.5	·	·	·	9.7	·	·	·	·
COc1ccccc1CC(=O)Nc1nc(-c2ccc(F)c(F)c2)cs1	-0.7	-11.8	-23.6	7.4	51.1*	22.2*	40.4	9.5	13.3
O=C(N/N=C/c1cccc([N+](=O)[O-])c1)C1CC1c1ccccc1 (stereo not given)	-1.8	-12.2	-18.3	30.8	-3.0	·	·	·	·
Cc1ccccc1CN(C)CC(=O)Nc1cccc(S(=O)(=O)N(C)c2ccccc2)c1	-2.0	-3.7	-32.9	48.7	-1.8	·	·	·	·
COc1cc(/C=C(\C#N)C(N)=O)ccc1OCc1c(C)no[n+]1[O-]	2.5	1.4	-6.4	1.7	-18.0	·	·	·	·
CC[C@@]1(C(=O)OC)N[C@H](CN(C)C(=O)c2ccc(C(C)(C)C)cc2)[C@@H]2C(=O)N(Cc3ccccc3)C(=O)[C@@H]21	12.2	-23.3	-51.4	7.3	66.3*	27.8*	51.1*	7.3	8.0
CC(C)(C)c1ccc(C#C[C@@H]2C=C[C@@H](O)[C@@H](COC(=O)NCc3ccccc3)O2)cc1	0.9	·	·	·	-15.6	·	·	·	·
NC(=O)c1nsc(C(=O)N(c2ccccc2)C(C(=O)NCc2ccc(F)cc2)c2ccco2)c1N (stereo not given)	17.2	-10.1	-7.8	10.8	67.5*	21.4*	53.0*	9.2	39.6*
O=[N+]([O-])c1ccc(CSc2nnc(-c3cccnc3)o2)cc1	0.6	·	·	·	-7.1	·	·	·	·
Cc1cccc(-c2noc(CCC(=O)NCc3ccccc3)n2)c1	7.7	-26.2	-10.3	29.9	105.6*	13.2	4.0	7.5	11.7
O=S1(=O)N[C@H](Cc2ccccc2)COc2cccc(F)c21	-1.0	·	·	·	4.7	·	·	·	·
CC(C)COc1cccc(-c2cc(C(=O)N/N=C/c3ccncc3)c3ccccc3n2)c1	3.4	·	·	·	60.8*	7.9	27.1	5.6	18.1
CCOC(=O)c1[nH]c2ccc(OC)cc2c1NC(=O)CN1CCc2ccccc2C1	16.8	-7.3	-19.4	13.3	59.8*	22.5*	51.2*	11.1	23.2
